Molecules are shown by their SMILES.

This note sets out measurements from article PMC5650512 (Cell chemical biology, 2017).

Data set [1] concerns AMPKα (p-Thr172). The data set can be described thus: AMPKα Thr172 phosphorylation western blot, MCF-7. The class given is cell-based.
For data set [2], the system named is MCF-7 cells. The data set can be described thus: OCR and ECAR, XF Extracellular Flux Analyzer, MCF-7. The class given is cell-based.
A further data set has as its system MCF-7 cell line. The experiment in a line: MCF-7 cell proliferation. Particulars: for Abrogation of biguanide growth inhibition by (±)-14,15-EET: (±)-14,15-EET 1 µM, MTT at 24 hours. The class given is cell-based.
The subject of data set [3] is cytochrome P450 reductase (CPR). The data set can be described thus: Rate of reduction of cytochrome c by CPR. The class given is biochemical. The method, boiled down: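 Run in a quartz cuvette with 1 mL 0.3 M potassium phosphate, pH 8.3, containing cytochrome c (62 μM) and NADPH (50 μM). Reaction started by adding CPR (final 0.2 mg/mL). Absorbance at 550 followed in real time.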

Data set [4] deals with MCF-7 cells. The experiment in a line: Cellular EET levels by LC-ESI/MRM/MS. The following applies: 5 mM, 6 hours; P<0.05 for each regioisomer. The class given is cell-based.
The next data set has as its target T1, CYP2J2 (Homo sapiens, UniProt P51589).
T1 sequence (P51589 1-502): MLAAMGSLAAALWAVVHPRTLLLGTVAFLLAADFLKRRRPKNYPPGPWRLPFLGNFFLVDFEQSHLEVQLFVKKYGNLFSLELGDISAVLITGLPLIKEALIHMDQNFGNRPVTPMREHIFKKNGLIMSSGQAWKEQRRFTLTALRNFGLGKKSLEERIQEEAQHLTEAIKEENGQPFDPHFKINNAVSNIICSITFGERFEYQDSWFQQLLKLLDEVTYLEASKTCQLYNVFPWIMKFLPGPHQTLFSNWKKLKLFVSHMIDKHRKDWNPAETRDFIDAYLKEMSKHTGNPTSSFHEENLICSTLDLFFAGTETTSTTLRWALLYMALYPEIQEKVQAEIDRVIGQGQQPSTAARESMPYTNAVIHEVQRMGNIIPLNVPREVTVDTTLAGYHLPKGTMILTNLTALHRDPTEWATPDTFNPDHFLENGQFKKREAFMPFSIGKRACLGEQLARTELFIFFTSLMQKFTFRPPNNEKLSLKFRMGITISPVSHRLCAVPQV
The experiment in a line: CYP2J2 AA epoxygenase activity. The class given is biochemical. Particulars: data not shown.

Data set [5] has as its system MCF-7 cells. The data set can be described thus: Cellular ATP by luminescent assay. The class given is cell-based. The following applies: 6 hours, 10% serum. A digest of the protocol: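 Cells seeded in 96-well plates and exposed to vehicle or test compound. Lysis solution added with 5 min orbital shaking, then luciferase/luminescent substrate; 10 min in the dark before reading luminescence. ATP was quantified against a standard curve of known ATP concentrations.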

Data set [6] has as its system AMPKα (p-Thr172). The experiment in a line: AMPKα phosphorylation western blot, MDA-MB-231. The class given is cell-based. The following applies: 1 µM; 24 hours.
The test system of data set [7] is MCF-7 cells. The experiment in a line: Mitochondrial membrane potential ΔΨm. The class given is cell-based. The method, boiled down: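 JC-1 arm: MCF-7 cells exposed to test compound (20 µM, 4 h), with or without pre-treatment with (±)-14,15-EET (1 µM). Red/green ratio quantified as mean ± S.D. (n=4). TMRE arm: 20,000 cells/well grown overnight, TMRE 500 nM for 30 min at 37 °C, two washes in PBS/0.2% BSA, read Ex 530/Em 590 nm. FCCP (10 µM, 30 min) background subtracted.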

Another data set concerns MDA-MB-231 cells. The experiment in a line: Mitochondrial membrane potential ΔΨm. The class given is cell-based.
In the next data set the test system is T47D cell line. The experiment in a line: T47D cell growth. The class given is cell-based.
Data set [8] concerns MCF-7 mammary fat pad xenograft. The experiment in a line: MCF-7 orthotopic mammary fat pad xenograft.
The subject of data set [9] is STAT3-Tyr705, p70 S6 Kinase-Thr389, mTOR-Ser2448, ERK1/2 phosphorylation. The experiment in a line: Western blot time course of signaling proteins, MCF-7. The class given is cell-based. Particulars: 20 µM.
Another data set deals with CYP3A4 (Homo sapiens, UniProt P08684). The experiment in a line: Microsomal CYP3A4-mediated EET biosynthesis. The class given is biochemical. The following applies: IC50, inhibition of CYP3A4-mediated synthesis of (±)-14,15-EET, 30 minutes exposure.
Sequence of CYP3A4 (P08684 whole entry): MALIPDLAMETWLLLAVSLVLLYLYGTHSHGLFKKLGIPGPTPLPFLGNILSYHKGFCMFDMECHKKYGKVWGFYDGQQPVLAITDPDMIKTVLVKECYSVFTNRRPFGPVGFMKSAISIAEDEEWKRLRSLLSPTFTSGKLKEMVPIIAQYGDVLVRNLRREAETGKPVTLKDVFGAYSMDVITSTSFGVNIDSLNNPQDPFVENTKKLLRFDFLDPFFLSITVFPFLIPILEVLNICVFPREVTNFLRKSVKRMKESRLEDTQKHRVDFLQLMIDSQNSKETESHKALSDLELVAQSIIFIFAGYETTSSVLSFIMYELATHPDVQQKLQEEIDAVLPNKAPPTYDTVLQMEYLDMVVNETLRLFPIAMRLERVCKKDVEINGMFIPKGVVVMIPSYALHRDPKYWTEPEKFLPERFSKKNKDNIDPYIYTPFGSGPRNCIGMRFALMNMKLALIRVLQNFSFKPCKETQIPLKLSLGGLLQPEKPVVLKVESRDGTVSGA
Data set [10] relates to AMPKα in MDA-MB-231 tumors. The data set can be described thus: Signaling proteins in MDA-MB-231 xenograft tumors. Details: species or system mice. Particulars: in vivo.
The nature of data set [11]: Plasma concentration after ip dosing. Particulars: female, athymic nude (Foxn1nu/Foxn1nu), mouse, 4 mg/kg/day. The class given is in vivo, mice.
A further data set concerns MDA-MB-231 cell line. The experiment in a line: MDA-MB-231 cell growth. The class given is cell-based.
Data set [12] relates to mTOR, PKC-ζ/λ, AMPKα in MCF-7 tumors. The experiment in a line: Signaling proteins in MCF-7 xenograft tumors. The class given is in vivo, mice.
Data set [13] deals with MDA-MB-435/LCC6 cell line. The experiment in a line: MDA-MB-435/LCC6 cell growth. The class given is cell-based. Particulars: data not shown.
Setting [14] is: metformin 2.5 or 5 mM, over 5 hours.

On to `CCCCCC1OC1CCCCCCC/C=C\CCCC(=O)O` (racemic) [(±)-14,15-EEZE], for which the “Effect on AMPKα activation” value in the data set with AMPKα (p-Thr172) [1] (associated with OCR suppression) is “early activation”. Also, in the data set on MCF-7 cells [2] (1.0 µM), the “Effect on ECAR” value was “suppressed” and the “Effect on OCR” value is given as “suppressed”.
`CCCCNC(=N)NC(=N)N` [buformin]: the “Abrogation of biguanide growth inhibition by (±)-14,15-EET” value in the data set on MCF-7 cell line was “part of the inhibition”.
Consider `CN(C)C(=N)N=C(N)N` [metformin], for which, in the data set on MCF-7 cells [2] (setting [14]), the “Effect on ECAR” value is reported as “transient ECAR spike, followed by suppression of ECAR” and the “Effect on OCR” value was “marginal suppression of OCR”. The “Inhibition of transfer of electrons from CPR (rate of reduction of cytochrome c)” value in [3] was “does not inhibit”. The “Intracellular EET levels” value in the data set with MCF-7 cells [4] is recorded as “reduced”. Moreover, the “Inhibition of AA epoxygenase activity of CYP2J2” value on CYP2J2 (0.75, […] or 3 mM) is “not inhibited”. Also, in the data set on MCF-7 cells [5] (metformin, normalized to cell number), the “Effect on cellular ATP” value is listed as “no effect”. The “Abrogation of biguanide growth inhibition by (±)-14,15-EET” value in the data set on MCF-7 cell line is on record as “abrogated most of the growth inhibition”.
Regarding `NC(=O)c1ncn([C@@H]2O[C@H](CO)[C@@H](O)[C@H]2O)c1N` [AICAR], in the data set on MCF-7 cells [2] (AICAR 100 µM), the “Effect on ECAR” value is given as “increased” and the “Effect on OCR” value is reported as “increased”.
Consider `CCCCCC1OC1C/C=C\C/C=C\C/C=C\CCCC(=O)O` (racemic) [(±)-14,15-EET, (±)-14,15-(5Z,8Z,11Z)-EET, reference compound], for which the “Effect on pAMPKα (Thr172) phosphorylation” value in the data set with AMPKα (p-Thr172) [1] (1 µM, 6 and 24 hours) is reported as “suppression of pAMPKα phosphorylation”. Also, the “Effect on AMPK phosphorylation” value in the data set on AMPKα (p-Thr172) [6] was “no effect”. The “Effect on ΔΨm alone (JC-1)” value with MCF-7 cells [7] (1 µM, relative to control) is “increased mitochondrial cross membrane potential”. Besides, the “Rescue of HBB-reduced ΔΨm by pre-treatment” value in the data set on MCF-7 cells [7] ((±)-14,15-EET 1 µM, HBB 20 µM) was “partly rescued”; with MDA-MB-231 cells (exogenous (±)-14,15-EET, HBB 20 µM), “partly rescued”.
For the compound `[H]/N=C(/N)N/C(=N/[H])NCCc1ccccc1` [phenformin], in the data set on MCF-7 cell line, the “Abrogation of biguanide growth inhibition by (±)-14,15-EET” value is on record as “part of the inhibition”.
As for `CCCCCCNC(=N)NC(=N)NCc1ccccc1` [HBB, N1-hexyl-N5-benzyl-biguanide], in the data set with T47D cell line, the “Abrogation of HBB growth inhibition by (±)-14,15-EET” value is “abrogated most of the HBB inhibition”. Moreover, the “Effect on pAMPKα” value with AMPKα (p-Thr172) [1] (20 µM) is recorded as “activated pAMPKα within 30 minutes”. In the data set on MCF-7 cells [2], the “Potency of OCR inhibition compared to metformin” value is more than 250 fold. The “Effect on ECAR” value in the data set with MCF-7 cells [2] (HBB 20 and 40 µM) was “transient spike of ECAR, followed by inhibition without recovery”. Further, in the data set with MCF-7 cells [2] (HBB 20 and 40 µM), the “Effect on OCR” value is “rapid, dose-dependent reduction of OCR within 15 minutes”. Further, the “Tumor size vs. vehicle” value in data set [8] (4 mg/kg/day, Gompertzian fitting P=0.0354) is “smaller than the vehicle-treated from day 8 onward”. Moreover, in data set [8] (6 mg/kg ip 4 days per week), the “Hepatic or cardiac toxicities by post-mortem histopathology” value is reported as “no HBB-related hepatic or cardiac toxicities”. In data set [8] (6 mg/kg ip 4 days per week (24 mg/kg/week), P=0.039), the Tumor size result is reported as “reduced tumor size”. For the same compound, the “Tumor weights at the end point relative to vehicle” value in data set [8] (6 mg/kg ip 4 days per week, P=0.034) is given as “half”. Further, the “Minimal effective dose (MED)” value in data set [8] (ip daily beginning the day after tumor cell implantation) is on record as 4 mg/kg. The “Effect on mTOR, S6 kinase and ERK” value in data set [9] (by 24 hours, presence or absence of serum) is “Significant inhibition”. In addition, in [9] (independent of serum starvation), the “Effect on p70 S6 kinase” value was “rapid and transient activation of p70 S6 kinase at 30 minutes”. For the same compound, in [9] (presence of serum), the “Effect on Stat3 phosphorylation” value was “inhibited Stat3 phosphorylation”. This compound registered an IC50 at CYP3A4 of 9.5 µM. Besides, the “AMPKα activation in tumors” value is on record as “did activate AMPKα” in data set [10] and “failed to activate AMPKα” in data set [12] (in vivo). This compound returned a concentration at 1 h in data set [11] of 530 nM. Besides, the “Abrogation of HBB growth inhibition by EETs” value (in the data set on MDA-MB-231 cell line; in data set [13]) was “failed to counteract HBB inhibition” each time. Besides, in the data set with MDA-MB-231 cell line, the “Rescue from HBB inhibition by N-acetyl-cysteine (NAC)” value is “rescued by the antioxidant N-acetyl-cysteine (NAC)”. Also, the “Intratumoral PKC-ζ/λ phospho-threonine 410/403 (RPPA)” value in data set [12] (HBB 4 mg/kg/day vs. PBS, P=0.000119) is listed as “reduction of PKC-ζ/λ phospho-threonine 410/403”. The “Intratumoral mTOR (RPPA)” value in [12] (HBB 4 mg/kg/day vs. PBS, P=4.06×10^−6) was “reduction of mTOR”. The “Effect on ΔΨm (JC-1)” value in the data set on MCF-7 cells [7] (20 µM for 4 hours) and with MDA-MB-231 cells (20 µM for 4 hours) was “rapid reduction of ΔΨm” in each case. In addition, the “Effect on ΔΨm (TMRE, non-quenching conditions)” value in the data set with MCF-7 cells [7] (TMRE 500 nM) was “inhibit ΔΨm in a dose dependent fashion”. Also, the “Inhibition of AA epoxygenase activity of CYP2J2” value on CYP2J2 (microsomal) is listed as “did not inhibit”. Also, the “Reduction of ATP” value in the data set with MCF-7 cells [5] (HBB) stood at 30%. Further, the “Abrogation of HBB growth inhibition by EET analog C22” value in the data set on MCF-7 cell line is recorded as “partially abrogated HBB inhibition”. For the same compound, the “Abrogation of biguanide growth inhibition by (±)-14,15-EET” value with MCF-7 cell line is recorded as “part of the inhibition”.
